Laboratory results taken from ChEMBL document CHEMBL2176919, “Design, synthesis, and biological evaluation of 17-cyclopropylmethyl-3,14β-dihydroxy-4,5α-epoxy-6β-[(4'-pyridyl)carboxamido]morphinan derivatives as peripheral selective μ opioid receptor Agents” (J Med Chem, 2012).
Active and inactive are the calls of the source.

How the values were obtained:
Mu-type opioid receptor [1] = molecular target: T1, Mu-type opioid receptor (Homo sapiens, UniProt P35372); details: CHO; 100 nM
Mus musculus [2] = assay: Inhibition of morphine-induced decrease in gastrointestinal motility in sc dosed morphine-pelleted Swiss-Webster mouse; type: functional
[3] = Selectivity ratio of Ki for kappa opioid receptor to Ki for mu opioid receptor
[4] = molecular target: T2, Delta-type opioid receptor (Homo sapiens, UniProt P41143); assay: Agonist activity at delta opioid receptor expressed in CHO cells assessed as stimulation of [35S]-GTP-gammaS binding relative to SNC80; type: functional, cell-based
Mus musculus [5] = assay: Toxicity in morphine-pelleted Swiss-Webster mouse assessed as diarrhea up to 10 mg/kg, sc; type: organism-based; design: dose 10 mg/kg, route subcutaneous; details: in vivo
[6] = molecular target: T3, Kappa-type opioid receptor (Homo sapiens, UniProt P41145); assay: Agonist activity at kappa opioid receptor expressed in CHO cells assessed as stimulation of [35S]-GTP-gammaS binding; type: functional, cell-based
Summary of the method: (§1)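 GTP[γS] functional assay in membranes of CHO cells expressing the cloned opioid receptor. Membrane protein 10 μg incubated at 30 °C with varying drug concentrations and 0.1 nM 35S-GTP[γS]: μ with 10 μM GDP for 2 h; κ and δ with 20 μM GDP for 1.5 h. Nonspecific binding defined with 10 μM unlabeled GTP[γS].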

Caco-2 = assay: Apparent permeability of the compound across human Caco2 cells; type: ADME, cell-based
Summary of the method: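 Caco-2 cells (passages 45–47) grown 22 days on 0.4 μm Transwell filters seeded at 80 000 cells/cm2, in DMEM with 10% FBS, antibiotics and nonessential amino acids. Drug in HEPES-buffered (10 mM) HBSS was added apically or basolaterally, and the receiver side was sampled up to 2 h. Samples were quantified by HPLC-UV. Papp = J/(A·Ci).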

[7] = molecular target: T2, Delta-type opioid receptor; assay: Agonist activity at delta opioid receptor expressed in CHO cells assessed as stimulation of [35S]-GTP-gammaS binding; type: functional, cell-based
Summary of the method: as §1

Mus musculus [8] = assay: Inhibition of morphine-induced decrease in gastrointestinal motility in Swiss-Webster mouse at 10 mg/kg, sc; type: functional, organism-based; design: dose 10 mg/kg
Summary of the method: (§2)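 GI transit assay in male Swiss-Webster mice, groups of four or six. Compound or saline was given sc at time zero, then morphine (2 or 10 mg/kg) sc 5 min later. A charcoal meal was gavaged 20 min after morphine. Mice were killed 30 min after the meal, and charcoal distance was expressed as a percentage of small-intestine length from pylorus to cecum. Significance was tested by one-way ANOVA with Dunnett's test.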

Mu-type opioid receptor [9] = molecular target: T1, Mu-type opioid receptor; assay: Agonist activity at mu opioid receptor expressed in CHO cells assessed as stimulation of [35S]-GTP-gammaS binding relative to DAMGO; type: cell-based
Mus musculus [10] = assay: Inhibition of morphine-induced decrease in gastrointestinal motility in sc dosed Swiss-Webster mouse; type: functional
Summary of the method: as §2

Mus musculus [11] = assay: Antinociceptive activity in Swiss-Webster mouse assessed as thermal-stimulus induced tail flick latency at 10 mg/kg relative to morphine; type: functional
Summary of the method: (§3)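 Warm-water tail flick test in male Swiss-Webster mice (25–30 g) with a 56 ± 0.1 °C bath. Only mice with a 2–4 s baseline latency were used, and a 10 s cutoff was applied. Latency was read after drug treatment. %MPE = [(test − control latency)/(10 − control latency)] × 100, computed per mouse with at least six mice per drug.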

Mus musculus [12] = assay: Inhibition of morphine-induced antinociceptive activity in Swiss-Webster mouse assessed as thermal-stimulus induced tail flick latency at 10 mg/kg; type: functional, organism-based; design: dose 10 mg/kg
[13] = molecular target: T3, Kappa-type opioid receptor; assay: Agonist activity at kappa opioid receptor expressed in CHO cells assessed as stimulation of [35S]-GTP-gammaS binding relative to U50,488H; type: functional, cell-based
Mus musculus [14] = assay: Effect on gastrointestinal motility in Swiss-Webster mouse at 10 mg/kg, sc; type: functional, organism-based; design: dose 10 mg/kg
[15] = Selectivity ratio of Ki for delta opioid receptor to Ki for mu opioid receptor
Mus musculus [16] = assay: Antinociceptive activity in Swiss-Webster mouse assessed as thermal-stimulus induced tail flick latency at 10 mg/kg; type: functional
Summary of the method: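 Male Swiss-Webster mice, 25–30 g, allowed 18 h to recover from transport. Warm-water tail flick, bath at 56 ± 0.1 °C; only mice with 2–4 s baseline latency used. Latency retested after drug at the appropriate time, 10 s cutoff. Expressed as %MPE = [(test − control latency)/(10 − control latency)] × 100, calculated per mouse, at least six mice per drug.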

Mu-type opioid receptor [17] = molecular target: T1, Mu-type opioid receptor; assay: Agonist activity at mu opioid receptor expressed in CHO cells assessed as stimulation of [35S]-GTP-gammaS binding; type: cell-based
Summary of the method: as §1

[18] = molecular target: T3, Kappa-type opioid receptor; assay: Displacement of [3H]DPN from kappa opioid receptor expressed in CHO cells after 1 hr; type: cell-based
[19] = molecular target: T2, Delta-type opioid receptor; assay: Displacement of [3H]NTI from delta opioid receptor expressed in CHO cells after 1 hr; type: cell-based
Mu-type opioid receptor [20] = molecular target: T1, Mu-type opioid receptor; assay: Displacement of [3H]Naloxone from mu opioid receptor expressed in CHO cells after 1 hr; type: cell-based
Mus musculus [21] = assay: Inhibition of morphine-induced decrease in gastrointestinal motility in morphine-pelleted Swiss-Webster mouse at 0.3 to 10 mg/kg, sc; type: functional, organism-based
Mus musculus [22] = assay: Inhibition of morphine-induced antinociceptive activity in Swiss-Webster mouse assessed as thermal-stimulus induced tail flick latency up to 30 mg/kg; type: functional, organism-based; design: dose 30 mg/kg
Mus musculus [23] = assay: Antinociceptive activity in Swiss-Webster mouse assessed as thermal-stimulus induced tail flick latency at 3 mg/kg relative to morphine; type: functional
Summary of the method: as §3

T2 sequence (P41143 whole entry): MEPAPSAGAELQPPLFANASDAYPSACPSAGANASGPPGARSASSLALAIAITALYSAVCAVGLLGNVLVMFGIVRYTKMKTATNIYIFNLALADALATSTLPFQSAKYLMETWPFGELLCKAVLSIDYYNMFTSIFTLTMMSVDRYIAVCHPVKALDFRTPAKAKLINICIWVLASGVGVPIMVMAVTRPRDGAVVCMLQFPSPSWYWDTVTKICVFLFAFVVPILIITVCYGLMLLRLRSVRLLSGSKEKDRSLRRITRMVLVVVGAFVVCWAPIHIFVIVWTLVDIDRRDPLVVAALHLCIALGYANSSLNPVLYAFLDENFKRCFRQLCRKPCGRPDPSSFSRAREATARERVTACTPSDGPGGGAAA
T3 sequence (P41145 whole entry): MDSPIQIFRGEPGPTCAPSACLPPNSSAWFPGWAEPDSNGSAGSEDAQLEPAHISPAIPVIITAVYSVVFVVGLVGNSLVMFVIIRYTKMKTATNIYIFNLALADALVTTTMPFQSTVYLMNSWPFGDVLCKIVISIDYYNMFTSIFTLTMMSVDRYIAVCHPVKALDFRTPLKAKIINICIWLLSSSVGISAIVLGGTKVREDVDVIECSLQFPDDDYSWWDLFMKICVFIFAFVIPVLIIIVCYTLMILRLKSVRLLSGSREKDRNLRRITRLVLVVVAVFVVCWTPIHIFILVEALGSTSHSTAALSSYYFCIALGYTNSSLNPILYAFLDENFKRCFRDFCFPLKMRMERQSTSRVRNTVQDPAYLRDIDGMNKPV
T1 sequence (P35372 whole entry): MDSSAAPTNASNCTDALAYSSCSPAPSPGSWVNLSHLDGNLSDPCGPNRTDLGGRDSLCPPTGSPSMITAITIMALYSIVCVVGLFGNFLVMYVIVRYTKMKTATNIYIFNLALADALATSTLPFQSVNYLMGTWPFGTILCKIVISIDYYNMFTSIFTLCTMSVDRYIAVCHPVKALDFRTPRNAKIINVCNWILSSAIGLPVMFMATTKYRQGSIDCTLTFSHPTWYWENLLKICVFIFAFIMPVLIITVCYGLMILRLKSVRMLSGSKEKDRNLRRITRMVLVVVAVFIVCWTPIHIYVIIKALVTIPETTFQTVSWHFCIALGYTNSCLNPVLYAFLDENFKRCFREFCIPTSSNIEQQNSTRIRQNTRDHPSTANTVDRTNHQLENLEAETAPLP

C[C@@H](O)[C@H](NC(=O)[C@H]1NC(=O)[C@H]([C@@H](C)O)NC(=O)[C@H](CCCNC(=N)N)NC(=O)[C@@H](Cc2c[nH]c3ccccc23)NC(=O)[C@H](Cc2ccc(O)cc2)NC(=O)[C@@H](NC(=O)[C@H](N)Cc2ccccc2)CSSC1(C)C)C(N)=O
Emax (Mu-type opioid receptor [1]): 1.99%

Cc1cnccc1C(=O)N[C@@H]1CC[C@@]2(O)[C@H]3Cc4ccc(O)c5c4[C@@]2(CCN3CC2CC2)[C@H]1O5
ED50 (Mus musculus [2]): 0.03 mg/kg
inhibition (Mus musculus [2]): Dose-dependent effect
Ratio Ki [3]: 166
Emax [4]: 90.2%
Activity (Mus musculus [5]): Non-toxic
EC50 [6]: 26.4 nM
Papp (Caco-2): permeable
EC50 [7]: 38.6 nM
inhibition (Mus musculus [8]): Active
Emax (Mu-type opioid receptor [9]): 30.6%
ED50 (Mus musculus [10]): 7.85 mg/kg
MPE (Mus musculus [11]): 4.4%
inhibition (Mus musculus [12]): inactive
Emax [13]: 31.4%
Activity (Mus musculus [14]): Active
Ratio Ki [15]: 470

CN1CC[C@]23c4c5ccc(O)c4O[C@H]2[C@@H](O)C=C[C@H]3[C@H]1C5 [MORPHINE]
MPE (Mus musculus [16]): 100%

O=C(N[C@@H]1CC[C@@]2(O)[C@H]3Cc4ccc(O)c5c4[C@@]2(CCN3CC2CC2)[C@H]1O5)c1ccncc1
EC50 [6]: 28.8 nM
Emax [13]: 45.5%

CN1CCC(C(=O)N[C@@H]2CC[C@@]3(O)[C@H]4Cc5ccc(O)c6c5[C@@]3(CCN4CC3CC3)[C@H]2O6)CC1
Ratio Ki [3]: 7.5
Emax (Mu-type opioid receptor [9]): 37.2%
Ratio Ki [15]: 2970

O=C(N[C@@H]1CC[C@@]2(O)[C@H]3Cc4ccc(O)c5c4[C@@]2(CCN3CC2CC2)[C@H]1O5)c1ccnnc1
EC50 (Mu-type opioid receptor [17]): 28.3 nM
Ki [18]: 1.57 nM
Ki [19]: 420 nM
Ratio Ki [3]: 0.7
Emax (Mu-type opioid receptor [9]): 27.6%
Ki (Mu-type opioid receptor [20]): 2.07 nM
Ratio Ki [15]: 203

C[N@+]1(CC2CC2)CC[C@]23c4c5ccc(O)c4O[C@H]2C(=O)CC[C@@]3(O)[C@H]1C5
Ratio Ki [3]: 10
Ratio Ki [15]: 24

O=C(N[C@@H]1CC[C@@]2(O)[C@H]3Cc4ccc(O)c5c4[C@@]2(CCN3CC2CC2)[C@H]1O5)c1ccnc(Cl)c1
Ratio Ki [3]: 1.5
Emax (Mu-type opioid receptor [9]): 58.2%
Ratio Ki [15]: 6110

COc1cnccc1C(=O)N[C@@H]1CC[C@@]2(O)[C@H]3Cc4ccc(O)c5c4[C@@]2(CCN3CC2CC2)[C@H]1O5
Ki [18]: 4.28 nM
Ki [19]: 104 nM
Ratio Ki [3]: 10
Ki (Mu-type opioid receptor [20]): 0.43 nM
Ratio Ki [15]: 242

Cc1cc(C(=O)N[C@@H]2CC[C@@]3(O)[C@H]4Cc5ccc(O)c6c5[C@@]3(CCN4CC3CC3)[C@H]2O6)ccn1
Ratio Ki [3]: 1.5
Emax (Mu-type opioid receptor [9]): 43.3%
Ratio Ki [15]: 232

O=C(N[C@@H]1CC[C@@]2(O)[C@H]3Cc4ccc(O)c5c4[C@@]2(CCN3CC2CC2)[C@H]1O5)c1ccnc(Br)c1
Ratio Ki [3]: 0.3
Emax (Mu-type opioid receptor [9]): 50.8%
Ratio Ki [15]: 276

O=C(CNC(=O)c1ccncc1)N[C@@H]1CC[C@@]2(O)[C@H]3Cc4ccc(O)c5c4[C@@]2(CCN3CC2CC2)[C@H]1O5
inhibition (Mus musculus [21]): Active
inhibition (Mus musculus [22]): inactive
ED50 (Mus musculus [2]): 0.08 mg/kg
Emax [4]: 84.3%
Activity (Mus musculus [5]): Non-toxic
EC50 [6]: 25 nM
Papp (Caco-2): permeable
EC50 [7]: 19 nM
MPE (Mus musculus [23]): 11.2%
inhibition (Mus musculus [8]): inactive
Emax (Mu-type opioid receptor [9]): 22.6%
Emax [13]: 23.5%
Activity (Mus musculus [14]): Active

O=C(CCc1ccncc1)N[C@@H]1CC[C@@]2(O)[C@H]3Cc4ccc(O)c5c4[C@@]2(CCN3CC2CC2)[C@H]1O5
Ratio Ki [3]: 2.9
Emax (Mu-type opioid receptor [9]): 22.6%
Ratio Ki [15]: 516

COc1cc(C(=O)N[C@@H]2CC[C@@]3(O)[C@H]4Cc5ccc(O)c6c5[C@@]3(CCN4CC3CC3)[C@H]2O6)ccn1
EC50 (Mu-type opioid receptor [17]): 7.89 nM
Ki [18]: 0.46 nM
Ki [19]: 160 nM
Ratio Ki [3]: 0.8
Emax (Mu-type opioid receptor [9]): 25.3%
Ki (Mu-type opioid receptor [20]): 0.6 nM
Ratio Ki [15]: 267

O=C(N[C@@H]1CC[C@@]2(O)[C@H]3Cc4ccc(O)c5c4[C@@]2(CCN3CC2CC2)[C@H]1O5)c1ccncc1Cl
Ratio Ki [3]: 30
Emax (Mu-type opioid receptor [9]): 24.9%
Ratio Ki [15]: 746

O=C(N[C@@H]1CC[C@@]2(O)[C@H]3Cc4ccc(O)c5c4[C@@]2(CCN3CC2CC2)[C@H]1O5)c1ccncc1Br
Ratio Ki [3]: 6
Emax (Mu-type opioid receptor [9]): 23.2%
Ratio Ki [15]: 285

N#Cc1cc(C(=O)N[C@@H]2CC[C@@]3(O)[C@H]4Cc5ccc(O)c6c5[C@@]3(CCN4CC3CC3)[C@H]2O6)ccn1
EC50 (Mu-type opioid receptor [17]): 10 nM
Ki [18]: 0.13 nM
Ki [19]: 75.3 nM
Ratio Ki [3]: 0.1
Emax (Mu-type opioid receptor [9]): 43.1%
Ki (Mu-type opioid receptor [20]): 1.25 nM
Ratio Ki [15]: 60

O=C(Cc1ccncc1)N[C@@H]1CC[C@@]2(O)[C@H]3Cc4ccc(O)c5c4[C@@]2(CCN3CC2CC2)[C@H]1O5
Ratio Ki [3]: 10.6
Emax (Mu-type opioid receptor [9]): 32.8%
Ratio Ki [15]: 1020
